The source of these data is ChEMBL document CHEMBL1131343, “Nonpeptide cyclic cyanoguanidines as HIV-1 protease inhibitors: synthesis, structure-activity relationships, and X-ray crystal structure studies” (J Med Chem, 1998).

Assay [1] deals with Human immunodeficiency virus 1. Description: The antiviral potency (IC90) was assessed by measuring their effect on the accumulation of viral RNA transcripts on HIV-1 RF infected MT-2 cells. The class given is functional. To be noted: Human immunodeficiency virus 1, MT2. The gist of the method: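 HIV-1 RF infection of MT-2 cells; the read-out is viral RNA transcript accumulation measured 3 days after infection. IC90 is taken from this read-out.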

Assay [2] concerns the target Human immunodeficiency virus type 1 protease (Human immunodeficiency virus 1, UniProt Q72874). Description: Binding affinity for HIV-1 protease enzyme was measured by using fluorescent peptide substrate.

pKi: −log10 of the molar value.

Take `N#CN=C1N(Cc2ccc([N+](=O)[O-])cc2)[C@H](Cc2ccccc2)[C@H](O)[C@@H](O)[C@@H](Cc2ccccc2)N1Cc1ccc([N+](=O)[O-])cc1`: the IC90 in assay [1] was found to be 19300 nM. In assay [2], this compound gave a negative logarithm of the Ki (pKi) of 7.17.
`Nc1ccc(CN2C(=O)N(Cc3ccc(N)cc3)[C@H](Cc3ccccc3)[C@H](O)[C@@H](O)[C@H]2Cc2ccccc2)cc1` had an IC90 in assay [1] of 110 nM. This compound also gave a negative-log Ki (pKi) in assay [2] of 8.96.
In the case of `CC(C)=CCN1C(=NC#N)N(CC=C(C)C)[C@H](Cc2ccccc2)[C@H](O)[C@@H](O)[C@H]1Cc1ccccc1`, in assay [1], the concentration for an effect of 90% (IC90) amounted to 4700 nM. For the same compound, the negative-log Ki (pKi) in assay [2] was 7.52.
`N#CN=C1N(Cc2ccccc2)[C@H](Cc2ccccc2)[C@H](O)[C@@H](O)[C@@H](Cc2ccccc2)N1Cc1ccccc1` registered an IC90 in assay [1] of 3800 nM. Also, the pKi in assay [2] is 7.70.
The matching figures for `O=C1N(Cc2cccc(OCc3ccccc3)c2)[C@H](Cc2ccccc2)[C@H](O)[C@@H](O)[C@@H](Cc2ccccc2)N1Cc1cccc(OCc2ccccc2)c1`: greater than 70000 nM and 6.47.
The matching figures for `N#CN=C1N(Cc2ccc(O)cc2)[C@H](Cc2ccccc2)[C@H](O)[C@@H](O)[C@@H](Cc2ccccc2)N1Cc1ccc(O)cc1`: 250 nM and 8.59.
On the same counts, the results for `N#CN=C1N(Cc2cccc(OCc3ccccc3)c2)[C@H](Cc2ccccc2)[C@H](O)[C@@H](O)[C@@H](Cc2ccccc2)N1Cc1cccc(OCc2ccccc2)c1` are greater than 67300 nM and 5.86.
Consider `N#CN=C1N(CC2CC2)[C@H](Cc2ccccc2)[C@H](O)[C@@H](O)[C@@H](Cc2ccccc2)N1CC1CC1`, for which the 90% effect level in assay [1] (IC90) was put at 5000 nM. This compound also had a pKi in assay [2] of 7.66.
In the case of `O=C1N(Cc2ccc(CO)cc2)[C@H](Cc2ccccc2)[C@H](O)[C@@H](O)[C@@H](Cc2ccccc2)N1Cc1ccc(CO)cc1` [DMP-323], it took 57 nM to reach the 90% level in assay [1] (IC90).
`CCCN1C(=NC#N)N(CCC)[C@H](Cc2ccccc2)[C@H](O)[C@@H](O)[C@H]1Cc1ccccc1` registered an IC90 in assay [1] of 7400 nM. Moreover, the pKi in assay [2] was 7.85.
On the same counts, the results for `N#CN=C1N(Cc2ccc3ccccc3c2)[C@H](Cc2ccccc2)[C@H](O)[C@@H](O)[C@@H](Cc2ccccc2)N1Cc1ccc2ccccc2c1` are greater than 79000 nM and 7.66.
`O=C1N(Cc2ccc(OCc3ccccc3)cc2)[C@H](Cc2ccccc2)[C@H](O)[C@@H](O)[C@@H](Cc2ccccc2)N1Cc1ccc(OCc2ccccc2)cc1`: in assay [1], the IC90 was greater than 70000 nM. This compound also gave a negative logarithm of the Ki (pKi) in assay [2] of 6.27.
On the same counts, the results for `CC(C)CCN1C(=NC#N)N(CCC(C)C)[C@H](Cc2ccccc2)[C@H](O)[C@@H](O)[C@H]1Cc1ccccc1` are 1100 nM and 8.42.
In turn, `N#CN=C1N(Cc2ccc(CO)cc2)[C@H](Cc2ccccc2)[C@H](O)[C@@H](O)[C@@H](Cc2ccccc2)N1Cc1ccc(CO)cc1` displayed an IC90 in assay [1] of 3200 nM. For the same compound, in assay [2], the pKi was 7.96.
For the compound `CCCCN1C(=NC#N)N(CCCC)[C@H](Cc2ccccc2)[C@H](O)[C@@H](O)[C@H]1Cc1ccccc1`, the 90% effect level in assay [1] (IC90) was put at 2600 nM. The compound also gave a pKi in assay [2] of 8.57.
In assay [1], `Nc1cccc(CN2C(=O)N(Cc3cccc(N)c3)[C@H](Cc3ccccc3)[C@H](O)[C@@H](O)[C@H]2Cc2ccccc2)c1` [MOZENAVIR] registered a concentration for an effect of 90% (IC90) of 130 nM. In assay [2], this compound gave a negative logarithm of the Ki (pKi) of 9.55.
On the same counts, the results for `N#CN=C1N(Cc2ccc(C#N)cc2)[C@H](Cc2ccccc2)[C@H](O)[C@@H](O)[C@@H](Cc2ccccc2)N1Cc1ccc(C#N)cc1` are 7700 nM and 6.89.
The matching figures for `N#CN=C1N(Cc2cccc(C#N)c2)[C@H](Cc2ccccc2)[C@H](O)[C@@H](O)[C@@H](Cc2ccccc2)N1Cc1cccc(C#N)c1`: 3100 nM and 7.57.
On the same counts, the results for `N#CN=C1N(CC2CCC2)[C@H](Cc2ccccc2)[C@H](O)[C@@H](O)[C@@H](Cc2ccccc2)N1CC1CCC1` are 840 nM and 8.70.
`NC(=O)NC1=N[C@H](Cc2ccccc2)[C@H](O)[C@@H](O)[C@@H](Cc2ccccc2)N1`: in assay [1], the concentration for an effect of 90% (IC90) is greater than 142000 nM. This compound also gave a pKi in assay [2] of less than 4.90.
On the same counts, the results for `N#Cc1ccc(CN2C(=O)N(Cc3ccc(C#N)cc3)[C@H](Cc3ccccc3)[C@H](O)[C@@H](O)[C@H]2Cc2ccccc2)cc1` are 5800 nM and 7.28.
In the case of `N#CN=C1N(CC2CCCCC2)[C@H](Cc2ccccc2)[C@H](O)[C@@H](O)[C@@H](Cc2ccccc2)N1CC1CCCCC1`, the IC90 in assay [1] is 1100 nM. Also, the pKi in assay [2] was 8.24.
Compound `N#CN=C1N(Cc2cccc([N+](=O)[O-])c2)[C@H](Cc2ccccc2)[C@H](O)[C@@H](O)[C@@H](Cc2ccccc2)N1Cc1cccc([N+](=O)[O-])c1` displayed an IC90 in assay [1] of 17700 nM. For the same compound, in assay [2], the pKi was 7.05.
On to `O=C1N(CC2CCCCC2)[C@H](Cc2ccccc2)[C@H](O)[C@@H](O)[C@@H](Cc2ccccc2)N1CC1CCCCC1`, for which, in assay [1], the 90% effect level (IC90) was put at 96000 nM.
`O=C1N(Cc2ccc([N+](=O)[O-])cc2)[C@H](Cc2ccccc2)[C@H](O)[C@@H](O)[C@@H](Cc2ccccc2)N1Cc1ccc([N+](=O)[O-])cc1` gave a concentration for an effect of 90% (IC90) in assay [1] of 8400 nM. The compound also had a pKi in assay [2] of 7.49.
For `N#CN=C1N(CC2CCCC2)[C@H](Cc2ccccc2)[C@H](O)[C@@H](O)[C@@H](Cc2ccccc2)N1CC1CCCC1`, the 90% effect level in assay [1] (IC90) was put at 350 nM. In assay [2], this compound had a pKi of 8.82.
On the same counts, the results for `N#CN=C1N(Cc2cccc(CO)c2)[C@H](Cc2ccccc2)[C@H](O)[C@@H](O)[C@@H](Cc2ccccc2)N1Cc1cccc(CO)c1` are 590 nM and 8.77.
On the same counts, the results for `O=C1N(Cc2ccc3ccccc3c2)[C@H](Cc2ccccc2)[C@H](O)[C@@H](O)[C@@H](Cc2ccccc2)N1Cc1ccc2ccccc2c1` are 3900 nM and 9.51.
On the same counts, the results for `N#CN=C1N(Cc2cccc(O)c2)[C@H](Cc2ccccc2)[C@H](O)[C@@H](O)[C@@H](Cc2ccccc2)N1Cc1cccc(O)c1` are 130 nM and 9.14.
As for `C=CCN1C(=NC#N)N(CC=C)[C@H](Cc2ccccc2)[C@H](O)[C@@H](O)[C@H]1Cc1ccccc1`, in assay [1], the IC90 was found to be 51000 nM. In assay [2], this compound had a negative-log Ki (pKi) of 7.43.
`CC(C)CCN1C(=O)N(CCC(C)C)[C@H](Cc2ccccc2)[C@H](O)[C@@H](O)[C@H]1Cc1ccccc1` showed an IC90 in assay [1] of 4300 nM.
In the case of `N#CN=C1N(Cc2ccc(OCc3ccccc3)cc2)[C@H](Cc2ccccc2)[C@H](O)[C@@H](O)[C@@H](Cc2ccccc2)N1Cc1ccc(OCc2ccccc2)cc1`, the 90% effect level in assay [1] (IC90) was put at 67300 nM. In assay [2], the negative logarithm of the Ki (pKi) is 6.05.
The matching figures for `N#CN=C1N(Cc2ccc(N)cc2)[C@H](Cc2ccccc2)[C@H](O)[C@@H](O)[C@@H](Cc2ccccc2)N1Cc1ccc(N)cc1`: 2300 nM and 7.60.
In turn, `O=C1N[C@H](Cc2ccccc2)[C@H](O)[C@@H](O)[C@@H](Cc2ccccc2)N1` gave a negative logarithm of the Ki (pKi) in assay [2] of 6.57.
Take `N#CN=C1N(Cc2cccc(N)c2)[C@H](Cc2ccccc2)[C@H](O)[C@@H](O)[C@@H](Cc2ccccc2)N1Cc1cccc(N)c1`: it took 500 nM to reach the 90% level in assay [1] (IC90). This compound also had a negative-log Ki (pKi) in assay [2] of 8.13.
Turning to `O=C1N(Cc2ccc(O)cc2)[C@H](Cc2ccccc2)[C@H](O)[C@@H](O)[C@@H](Cc2ccccc2)N1Cc1ccc(O)cc1`, it took 32 nM to reach the 90% level in assay [1] (IC90).
In assay [1], `CC(C)=CCN1C(=O)N(CC=C(C)C)[C@H](Cc2ccccc2)[C@H](O)[C@@H](O)[C@H]1Cc1ccccc1` registered a concentration for an effect of 90% (IC90) of 860 nM. The compound also showed a negative-log Ki (pKi) in assay [2] of 8.80.
As to `N#Cc1cccc(CN2C(=O)N(Cc3cccc(C#N)c3)[C@H](Cc3ccccc3)[C@H](O)[C@@H](O)[C@H]2Cc2ccccc2)c1`, in assay [1], it took 2200 nM to reach the 90% level (IC90).
